Experimental data published in ChEMBL document CHEMBL4177575 (Bioorg Med Chem, 2017).
pIC50: −log10 of the molar value.

How the values were obtained:
[1] = target: Vascular endothelial growth factor receptor 2 (Homo sapiens, UniProt P35968); assay: Inhibition of VEGFR2 (unknown origin) incubated for 10 mins using FAM-labeled peptide and ATP by mobility shift assay
A549 = assay: Cytotoxicity against human A549 cells assessed as reduction in cell viability incubated for 72 hrs by MTT assay; format: functional, cell-based; details: A549, 72 h
Summary of the method: (§1)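 Cells grown in MEM with 10% FBS; about 4×10^3 cells per well, pre-incubated 24 h at 37 °C in 5% CO2, then exposed to compound for 72 h. Seven concentrations, threefold serial dilution from 100 ug/mL initial. MTT at 5 µg/mL terminal concentration for 4 h; formazan dissolved in DMSO, absorbance read at 492 nm against 630 nm reference. IC50 is the average of two determinations.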

PC-3 = assay: Cytotoxicity against human PC3 cells assessed as reduction in cell viability incubated for 72 hrs by MTT assay; format: functional, cell-based; details: PC-3, 72 h; summary of the method: as §1
MCF7 = assay: Cytotoxicity against human MCF7 cells assessed as reduction in cell viability incubated for 72 hrs by MTT assay; format: functional, cell-based; details: MCF7, 72 h; summary of the method: as §1
[2] = target: Serine/threonine-protein kinase B-raf (Homo sapiens, UniProt P15056); assay: Inhibition of BRAF (unknown origin) incubated for 10 mins using FAM-labeled peptide and ATP by mobility shift assay
Chain of Serine/threonine-protein kinase B-raf (P15056 whole entry): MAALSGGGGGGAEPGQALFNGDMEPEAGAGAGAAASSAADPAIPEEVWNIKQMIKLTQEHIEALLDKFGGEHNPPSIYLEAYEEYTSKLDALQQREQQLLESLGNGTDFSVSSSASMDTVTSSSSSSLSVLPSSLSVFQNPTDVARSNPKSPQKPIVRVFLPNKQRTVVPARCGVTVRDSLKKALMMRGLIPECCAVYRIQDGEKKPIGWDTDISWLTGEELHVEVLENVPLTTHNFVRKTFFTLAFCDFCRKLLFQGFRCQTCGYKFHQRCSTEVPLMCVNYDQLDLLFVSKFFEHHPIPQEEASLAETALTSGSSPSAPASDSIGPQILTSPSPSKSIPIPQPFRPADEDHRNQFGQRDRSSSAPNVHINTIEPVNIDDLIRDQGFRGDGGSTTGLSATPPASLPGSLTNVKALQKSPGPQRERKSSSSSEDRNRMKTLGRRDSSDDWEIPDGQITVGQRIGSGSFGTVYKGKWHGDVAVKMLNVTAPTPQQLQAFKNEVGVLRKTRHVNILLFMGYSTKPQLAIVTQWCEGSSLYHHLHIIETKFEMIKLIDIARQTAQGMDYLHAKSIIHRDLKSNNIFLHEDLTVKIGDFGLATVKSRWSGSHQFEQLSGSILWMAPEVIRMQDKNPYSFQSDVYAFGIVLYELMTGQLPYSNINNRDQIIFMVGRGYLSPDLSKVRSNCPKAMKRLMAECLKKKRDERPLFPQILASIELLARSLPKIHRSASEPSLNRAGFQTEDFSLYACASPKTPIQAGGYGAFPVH

HepG2 = assay: Cytotoxicity against human HepG2 cells assessed as reduction in cell viability incubated for 72 hrs by MTT assay; format: functional, cell-based; details: HepG2, 72 h; summary of the method: as §1

Chain of Vascular endothelial growth factor receptor 2 (P35968 whole entry): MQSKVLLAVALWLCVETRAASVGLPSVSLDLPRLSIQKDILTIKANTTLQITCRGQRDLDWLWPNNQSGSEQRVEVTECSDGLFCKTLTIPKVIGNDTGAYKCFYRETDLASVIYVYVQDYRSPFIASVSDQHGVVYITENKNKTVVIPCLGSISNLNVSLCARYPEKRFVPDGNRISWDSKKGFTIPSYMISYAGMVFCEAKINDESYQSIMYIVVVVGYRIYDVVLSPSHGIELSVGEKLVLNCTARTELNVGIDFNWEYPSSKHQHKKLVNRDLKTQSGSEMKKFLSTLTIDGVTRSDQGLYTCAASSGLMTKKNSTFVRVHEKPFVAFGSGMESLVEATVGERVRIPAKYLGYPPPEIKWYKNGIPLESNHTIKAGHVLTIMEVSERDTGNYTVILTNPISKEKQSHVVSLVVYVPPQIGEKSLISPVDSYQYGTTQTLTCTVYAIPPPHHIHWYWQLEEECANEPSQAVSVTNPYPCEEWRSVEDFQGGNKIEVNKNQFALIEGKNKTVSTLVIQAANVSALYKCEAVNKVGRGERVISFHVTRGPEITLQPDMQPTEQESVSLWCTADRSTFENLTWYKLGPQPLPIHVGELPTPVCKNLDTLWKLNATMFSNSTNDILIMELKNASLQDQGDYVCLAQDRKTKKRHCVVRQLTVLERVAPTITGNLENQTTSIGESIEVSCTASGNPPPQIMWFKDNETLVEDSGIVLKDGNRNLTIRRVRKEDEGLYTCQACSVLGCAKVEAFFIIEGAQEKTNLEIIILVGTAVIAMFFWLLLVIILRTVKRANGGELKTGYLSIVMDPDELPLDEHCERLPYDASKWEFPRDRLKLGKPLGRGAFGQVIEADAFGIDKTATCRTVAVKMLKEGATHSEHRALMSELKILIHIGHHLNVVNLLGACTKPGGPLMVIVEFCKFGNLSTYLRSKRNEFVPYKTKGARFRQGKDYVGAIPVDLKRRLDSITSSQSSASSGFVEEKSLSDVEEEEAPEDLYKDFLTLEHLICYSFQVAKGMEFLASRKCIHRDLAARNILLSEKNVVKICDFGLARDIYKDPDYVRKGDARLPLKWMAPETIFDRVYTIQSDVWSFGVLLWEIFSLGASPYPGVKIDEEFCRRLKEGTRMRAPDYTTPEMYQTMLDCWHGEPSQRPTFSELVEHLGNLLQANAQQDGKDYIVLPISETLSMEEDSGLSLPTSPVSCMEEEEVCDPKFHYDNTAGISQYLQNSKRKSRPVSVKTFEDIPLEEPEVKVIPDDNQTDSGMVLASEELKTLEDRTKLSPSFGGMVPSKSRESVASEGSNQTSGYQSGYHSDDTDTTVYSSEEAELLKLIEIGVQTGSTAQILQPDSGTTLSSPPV

| pIC50 [1] | pIC50 [2] | Structure (SMILES) | pIC50 (A549) | pIC50 (PC-3) | pIC50 (MCF7) | pIC50 (HepG2) |
| --- | --- | --- | --- | --- | --- | --- |
| 5.64 | 5.41 | CNC(=O)c1cc(Oc2ccc(C3=NNC(c4ccccc4)C3)cc2)ccn1 (configuration not stated) | 5.07 | 5.34 | 5.91 | 5.82 |
| – | – | CNC(=O)c1cc(Oc2ccc(C3=NN(C(N)=S)C(c4ccc(C#N)cc4)C3)cc2)ccn1 (configuration not stated) | < 4.30 | < 4.30 | – | < 4.30 |
| – | – | CNC(=O)c1cc(Oc2ccc(C3=NNC(c4ccc([N+](=O)[O-])cc4)C3)cc2)ccn1 (configuration not stated) | 4.71 | < 4.30 | – | < 4.30 |
| – | – | CNC(=O)c1cc(Oc2ccc(NC(=O)Nc3ccc(Cl)c(C(F)(F)F)c3)cc2)ccn1 [SORAFENIB] | 5.53 | 5.49 to 5.50 | – | – |
| < 4.30 | < 4.30 | CNC(=O)c1cc(Oc2ccc(C3=NNC(c4ccc(OC)cc4)C3)cc2)ccn1 (configuration not stated) | 4.88 | 5.11 | 4.96 | 5.02 |
| – | – | CNC(=O)c1cc(Oc2ccc(C3=NNC(c4ccc(Cl)cc4Cl)C3)cc2)ccn1 (configuration not stated) | 5.16 | 5.14 | – | – |
| – | – | CNC(=O)c1cc(Oc2ccc(C3=NNC(c4cc(OC)c(OC)c(OC)c4)C3)cc2)ccn1 (configuration not stated) | 4.43 | 4.55 | – | 4.62 |
| – | – | CNC(=O)c1cc(Oc2ccc(C3=NN(C(N)=S)C(c4cccc([N+](=O)[O-])c4)C3)cc2)ccn1 (configuration not stated) | < 4.30 | < 4.30 | – | < 4.30 |
| – | – | CNC(=O)c1cc(Oc2ccc(C3=NN(C(N)=S)C(c4cccc(Cl)c4Cl)C3)cc2)ccn1 (configuration not stated) | < 4.30 | 4.80 | – | 5.72 |
| – | – | CNC(=O)c1cc(Oc2ccc(C3=NNC(c4ccc(OC)c(OC)c4OC)C3)cc2)ccn1 (configuration not stated) | 4.72 | – | 5.00 | 4.81 |
| – | – | CNC(=O)c1cc(Oc2ccc(C3CC(c4ccc(Cl)cc4)=NN3)cc2)ccn1 (configuration not stated) | 4.69 | – | 4.82 | 4.96 |
| – | – | CNC(=O)c1cc(Oc2ccc(C3=NNC(c4ccc(F)cc4)C3)cc2)ccn1 (configuration not stated) | 4.82 | 5.17 | 5.02 | 5.28 |
| – | – | CNC(=O)c1cc(Oc2ccc(C3=NNC(c4ccc(F)cc4Cl)C3)cc2)ccn1 (configuration not stated) | 4.86 | 4.62 | – | 4.94 |
| – | – | CNC(=O)c1cc(Oc2ccc(C3=NNC(c4ccc(Cl)c(Cl)c4)C3)cc2)ccn1 (configuration not stated) | 4.97 | 4.44 | – | 4.84 |
| – | – | CNC(=O)c1cc(Oc2ccc(C3=NN(C(N)=S)C(c4ccc(F)cc4)C3)cc2)ccn1 (configuration not stated) | 4.71 | < 4.30 | – | < 4.30 |
| – | – | CNC(=O)c1cc(Oc2ccc(C3CC(c4ccc(Br)cc4)=NN3)cc2)ccn1 (configuration not stated) | – | – | 4.82 | 4.77 |
| – | – | CNC(=O)c1cc(Oc2ccc(C3CC(c4ccc([N+](=O)[O-])cc4)=NN3C(N)=S)cc2)ccn1 (configuration not stated) | < 4.30 | < 4.30 | – | < 4.30 |
| – | – | CNC(=O)c1cc(Oc2ccc(C3=NNC(c4ccc(C#N)cc4)C3)cc2)ccn1 (configuration not stated) | 4.76 | 5.00 | – | 4.82 |
| < 4.30 | < 4.30 | CNC(=O)c1cc(Oc2ccc(C3CC(c4ccc([N+](=O)[O-])cc4)=NN3)cc2)ccn1 (configuration not stated) | – | – | 5.10 | 4.54 |
| – | – | CNC(=O)c1cc(Oc2ccc(C3=NN(C(N)=S)C(c4ccc(Cl)cc4)C3)cc2)ccn1 (configuration not stated) | < 4.30 | < 4.30 | – | < 4.30 |
| – | – | CNC(=O)c1cc(Oc2ccc(C3=NNC(c4cccc([N+](=O)[O-])c4)C3)cc2)ccn1 (configuration not stated) | – | – | 4.45 | 4.58 |
| – | – | CNC(=O)c1cc(Oc2ccc(C3=NNC(c4cccc(Cl)c4Cl)C3)cc2)ccn1 (configuration not stated) | 4.92 | – | – | 5.30 |
| – | – | CNC(=O)c1cc(Oc2ccc(C3=NNC(c4ccc(Br)cc4)C3)cc2)ccn1 (configuration not stated) | 4.68 | < 4.30 | – | 4.24 |
